Series [1] concerns Nucleic Acid. Put plainly: Binding affinity to polu A-poly U assessed as melting temperature at compound over DNA molar ratio of 0.3 at pH 7 by thermal denaturation assay. In kind it is nucleic-acid assay. The method, boiled down:
(§1)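 Thermal melting of ds-polynucleotide (ct-DNA or poly A-poly U) alone and with compound at the given r, Na-cacodylate pH 7.0, I = 0.05 mol dm^-3. Absorbance at 260 nm was followed versus temperature, with compound absorbance subtracted and the curve normalized. Tm was taken from the first-derivative maximum or by tangent. ΔTm = Tm(complex) − Tm(free nucleic acid).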

For series [2], the system named is Calf thymus DNA. The series can be described thus: Binding affinity to calf thymus DNA assessed as batochromic effect at compound over DNA molar ratio of 0.2 by UV-Vis spectra. The series is classed as nucleic-acid assay. The following applies: Bos taurus. A digest of the protocol:
(§2)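 UV-Vis titration of compound (c = 1.97 × 10^-5 mol dm^-3 in the shown example) with ct-DNA. Na-cacodylate buffer, pH 7.0, I = 0.05 mol dm^-3, 1 cm quartz cuvette. Absorbance at the maximum was tracked against c(ct-DNA). Ks and n were obtained by non-linear least-squares Scatchard fitting.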

Another series concerns NCI-H358. Put plainly: Cytotoxicity against human NCI-H358 cells after 72 hrs by MTT assay. In kind it is functional. As to conditions: NCI-H358, 72 h. A digest of the protocol:
(§3)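 Cells were seeded at 2 × 10^4 cells/mL and attached overnight at 37 °C, 5% CO2. They were then exposed for 72 h to compounds from aqueous stocks (working solutions 10^-3–10^-6 mol dm^-3). MTT was added for 4 h at 37 °C, formazan dissolved in DMSO, and absorbance read at 570 nm. GI50 is the mean ± SD of three independent experiments run in triplicate.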
In general terms: Formazan colour is commonly taken as a measure of viable cells.

The subject of series [3] is Calf thymus DNA. Put plainly: Binding affinity to calf thymus DNA assessed as melting temperature at compound over DNA molar ratio of 0.1 at pH 7 by thermal denaturation assay. The series is classed as nucleic-acid assay. The following applies: Bos taurus. A digest of the protocol:
as §1

The subject of series [4] is Calf thymus DNA. The series can be described thus: Binding affinity to calf thymus DNA assessed as melting temperature at compound over DNA molar ratio of 0.3 at pH 7 by thermal denaturation assay. In kind it is nucleic-acid assay. As to conditions: Bos taurus. A digest of the protocol:
as §1

Series [5] relates to Calf thymus DNA. The series can be described thus: Binding affinity to calf thymus DNA assessed as batochromic effect at compound over DNA molar ratio of 0.2 by fluorimetric titration. The series is classed as nucleic-acid assay. As to conditions: Bos taurus. A digest of the protocol:
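Fluorimetric titration of compound (about 1.0 × 10^-6 mol dm^-3) with ct-DNA. Excitation above 360 nm to avoid inner-filter effects. Na-cacodylate buffer, pH 7.0, I = 0.05 mol dm^-3. Emission at the maximum was plotted against c(ct-DNA). Ks and n were obtained by non-linear Scatchard fitting.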

Series [6] deals with Nucleic Acid. Put plainly: Binding affinity to ds-RNA assessed as RNA CD band at compound over RNA molar ratio of < 0.2 by circular dichroism titration. In kind it is nucleic-acid assay. A digest of the protocol: (§4)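 CD titration of polynucleotide (2.0 × 10^-5 mol dm^-3, as phosphate) with added compound over a range of r = [compound]/[polynucleotide]. Na-cacodylate buffer, pH 7.0, I = 0.05 mol dm^-3, 1 cm quartz cuvette. ct-DNA was sonicated and filtered before use. Changes in the polynucleotide CD band and induced CD bands were followed.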

The subject of another series is HEp-2. Put plainly: Cytotoxicity against human Hep2 cells after 72 hrs by MTT assay. In kind it is functional. As to conditions: HEp-2, 72 h. A digest of the protocol: as §3
In the next series the test system is AGS. Put plainly: Cytotoxicity against human AGS cells after 72 hrs by MTT assay. In kind it is functional. A digest of the protocol: as §3
Another series deals with Caco-2. The series can be described thus: Cytotoxicity against human Caco2 cells after 72 hrs by MTT assay. The following applies: Caco-2, 72 h. In kind it is functional. A digest of the protocol: as §3
In the next series the test system is MIA PaCa-2. The series can be described thus: Cytotoxicity against human MIAPaCa2 cells after 72 hrs by MTT assay. In kind it is functional. As to conditions: MIA PaCa-2, 72 h. A digest of the protocol: as §3
The subject of another series is MCF7. The series can be described thus: Cytotoxicity against human MCF7 cells after 72 hrs by MTT assay. The following applies: MCF7, 72 h. In kind it is functional. The method, boiled down:
as §3

In series [7] the test system is Calf thymus DNA. Put plainly: Binding affinity to calf thymus DNA assessed as melting temperature at compound over DNA molar ratio of 0.2 at pH 7 by thermal denaturation assay. The following applies: Bos taurus. The series is classed as nucleic-acid assay. A digest of the protocol:
as §1

Series [8] relates to Calf thymus DNA. The series can be described thus: Binding affinity to calf thymus DNA assessed as DNA CD band at compound over DNA molar ratio of > 0.3 by circular dichroism titration. The series is classed as nucleic-acid assay. As to conditions: Bos taurus. A digest of the protocol: as §4
(In general: Circular dichroism is the unequal absorption of left and right circularly polarised light.)

Series [9] has as its system Calf thymus DNA. Put plainly: Binding affinity to calf thymus DNA minor groove assessed as DNA CD band at compound over DNA molar ratio of < 0.2 by circular dichroism titration. In kind it is nucleic-acid assay. As to conditions: Bos taurus. A digest of the protocol:
as §4

The subject of series [10] is Calf thymus DNA. Put plainly: Binding affinity to calf thymus DNA assessed as hyperchromic effect at compound over DNA molar ratio of 0.2 by UV-Vis spectra. The series is classed as nucleic-acid assay. As to conditions: Bos taurus; in the assay text read “hypochromic effect” for “hyperchromic effect”. A digest of the protocol: as §2
The next series relates to HeLa. The series can be described thus: Cytotoxicity against human HeLa cells after 72 hrs by MTT assay. In kind it is functional. The method, boiled down: as §3
Series [11] can be described thus: Cytotoxicity against MDCK cells after 72 hrs by MTT assay. The following applies: dog. The series is classed as cell-based, Canis lupus familiaris. The method, boiled down:
as §3

The test system of series [12] is Calf thymus DNA. Put plainly: Binding affinity to calf thymus DNA assessed as hyperchromic effect at compound over DNA molar ratio of 0.5 by UV-Vis spectra. In kind it is nucleic-acid assay. As to conditions: Bos taurus; in the assay text read “hypochromic effect” for “hyperchromic effect”. A digest of the protocol:
as §2

In series [13] the test system is Nucleic Acid. Put plainly: Binding affinity to ds-RNA assessed as RNA CD band at compound over RNA molar ratio of > 0.2 by circular dichroism titration. The series is classed as nucleic-acid assay. A digest of the protocol:
as §4

For series [14], the system named is Calf thymus DNA. The series can be described thus: Binding affinity to calf thymus DNA assessed as hyperchromic effect at compound over DNA molar ratio of 0.4 by UV-Vis spectra. The following applies: Bos taurus; in the assay text read “hypochromic effect” for “hyperchromic effect”. In kind it is nucleic-acid assay. A digest of the protocol: as §2

Activity calls are given as the source filed them. The rule behind the calls is not given here.

One may read the ΔTm as the change in melting temperature against a reference sample. As a reminder, the GI50 is the concentration giving 50% growth inhibition. Higher therefore signals lower sensitivity of the cells.

Consider `c1cc(-c2sc(-c3ccc(C4=NCCCN4)cc3)c3c2OCCO3)ccc1C1=NCCCN1`, for which the thermal shift (ΔTm) in the series on Nucleic Acid [1] was 8.2 °C; with Calf thymus DNA [3], 11.8 °C; in the series on Calf thymus DNA [4], > 16 °C; in the series on Calf thymus DNA [7] it was > 16 °C. For the same molecule, the result in the series on Calf thymus DNA [2], in the series with Calf thymus DNA [5], in the series with Calf thymus DNA [8], with Calf thymus DNA [9] and in the series with Calf thymus DNA [10] was Active. In addition, the concentration for 50% growth inhibition (GI50) in the series on NCI-H358 is 98.7 µM; in the series on HEp-2, 97.7 µM; in the series with AGS, 81.7 µM; in the series with Caco-2, 101 µM; in the series with MIA PaCa-2, 64.7 µM; in the series on MCF7 it was 8.4 µM. Further, the GI50 in the series with HeLa was found to be 97.5 µM. The result in the series with Nucleic Acid [6] was inactive. Moreover, growth in series [11] was halved (GI50 at 72 h) at 82 µM.

Turning to `N=C(N)c1ccc(-c2sc(-c3ccc(C(=N)N)cc3)c3c2OCCO3)cc1`, the ΔTm is 12.6 °C in the series on Nucleic Acid [1], 12.2 °C in the series on Calf thymus DNA [3], > 16 °C with Calf thymus DNA [4] and > 16 °C in the series with Calf thymus DNA [7]. In addition, the outcome in the series on Calf thymus DNA [2], in the series with Calf thymus DNA [12], in the series on Calf thymus DNA [5], in the series on Calf thymus DNA [8] and with Calf thymus DNA [9] was Active. Further, the GI50 with NCI-H358 is 33 µM; in the series on HEp-2, 9.3 µM; in the series with AGS, 116 µM; in the series on Caco-2, 13 µM; in the series with MIA PaCa-2 it was 9.3 µM; in the series on MCF7, 25 µM. Besides, growth in the series on HeLa was halved (GI50) at 32.3 µM. In addition, the result in the series on Nucleic Acid [6] was inactive. In series [11], this molecule registered a GI50 at 72 h of 7.1 µM.

Regarding `CC(C)NC(=N)c1ccc(-c2sc(-c3ccc(C(=N)NC(C)C)cc3)c3c2OCCO3)cc1`, the shift in melting temperature (ΔTm) came out at 5.8 °C in the series with Nucleic Acid [1], 8.4 °C in the series on Calf thymus DNA [3], 12.3 °C in the series with Calf thymus DNA [4] and 11.1 °C in the series with Calf thymus DNA [7]. Besides, the outcome in the series on Nucleic Acid [13], in the series with Calf thymus DNA [2], in the series with Calf thymus DNA [5], in the series with Calf thymus DNA [14], with Calf thymus DNA [8] and with Calf thymus DNA [9] was Active. For the same molecule, the concentration for 50% growth inhibition (GI50) worked out at 113 µM with NCI-H358; 9 µM in the series with HEp-2; 72.3 µM with AGS; 76.5 µM in the series on Caco-2; 13 µM in the series on MIA PaCa-2; 67.5 µM in the series on MCF7. For the same molecule, the GI50 in the series on HeLa was determined as 72.3 µM. The outcome in the series on Nucleic Acid [6] was inactive. The GI50 at 72 h in series [11] amounted to 65.3 µM.

Consider `N=C(Nc1ccccc1)c1sc(C(=N)Nc2ccccc2)c2c1OCCO2`, for which the ΔTm in the series with Nucleic Acid [1] and with Calf thymus DNA [4] was 0 °C in each case. Moreover, the GI50 with NCI-H358 amounted to 112 µM; with HEp-2, 100 µM; in the series on AGS, 114 µM; in the series on Caco-2 it was 134 µM; in the series with MIA PaCa-2, 128 µM; with MCF7, 129 µM. In the series with HeLa, it took 138 µM to inhibit growth by half (GI50). In [11], this molecule showed a GI50 at 72 h of 79.5 µM.

On to `CC(C)CNC(=N)c1ccc(-c2sc(-c3ccc(C(=N)NCC(C)C)cc3)c3c2OCCO3)cc1`, for which the ΔTm in the series on Nucleic Acid [1] worked out at 5.2 °C; in the series with Calf thymus DNA [3], 9 °C; in the series with Calf thymus DNA [4] it was 15 °C; in the series on Calf thymus DNA [7], 9 °C. Also, the outcome in the series with Calf thymus DNA [2], in the series with Calf thymus DNA [5], with Calf thymus DNA [8], in the series on Calf thymus DNA [9] and with Calf thymus DNA [10] was Active. For the same molecule, the GI50 in the series with NCI-H358 was 73.3 µM; with HEp-2, 9.9 µM; in the series with AGS it was 59.3 µM; in the series on Caco-2 it was 42.8 µM; in the series on MIA PaCa-2, 4.9 µM; in the series on MCF7, 7.3 µM. The molecule also registered a GI50 with HeLa of 18.8 µM. Further, the outcome in the series on Nucleic Acid [6] was inactive. Further, it took 59.7 µM to inhibit growth in series [11] by half (GI50 at 72 h).

Regarding `N=C(NC1CCCC1)c1ccc(-c2sc(-c3ccc(C(=N)NC4CCCC4)cc3)c3c2OCCO3)cc1`, the ΔTm with Nucleic Acid [1] was 1.4 °C; with Calf thymus DNA [3] it was 12.3 °C; in the series with Calf thymus DNA [4], > 16 °C; in the series with Calf thymus DNA [7], 15.2 °C. For the same molecule, the outcome in the series with Calf thymus DNA [2], with Calf thymus DNA [5], in the series with Calf thymus DNA [8], with Calf thymus DNA [9] and in the series with Calf thymus DNA [10] was Active. Moreover, the concentration for 50% growth inhibition (GI50) in the series on NCI-H358 turned out to be 62.2 µM; in the series with HEp-2, 61.3 µM; in the series with AGS, 45 µM; with Caco-2 it was 41 µM; in the series with MIA PaCa-2 it was 10.9 µM; with MCF7 it was 7.8 µM. Further, the 50% growth inhibitory concentration (GI50) in the series with HeLa turned out to be 26.7 µM. The result with Nucleic Acid [6] was inactive. Moreover, the 50% growth inhibitory concentration (GI50) at 72 h in [11] came to 50 µM.

The values are drawn from ChEMBL document CHEMBL1667800, “Synthesis, DNA/RNA affinity and antitumour activity of new aromatic diamidines linked by 3,4-ethylenedioxythiophene” (Eur J Med Chem, 2011).
